Measured values: ChEMBL document CHEMBL3608292, “Synthesis and biological evaluation of novel myrtucommulones and structural analogues that target mPGES-1 and 5-lipoxygenase” (Eur J Med Chem, 2015)

Columns and labels:
[1] = target: T1, Polyunsaturated fatty acid 5-lipoxygenase (Homo sapiens, UniProt P09917); test: Inhibition of recombinant human 5-LO expressed in Escherichia coli BL21 using arachidonic acid as substrate assessed as formation of LTB4, 5(S),12(S)-DiHETE, 5-H(p)ETE preincubated for 5 to 10 mins followed by substrate addition measured after 10 mins by HPLC
T1 sequence (P09917 whole entry): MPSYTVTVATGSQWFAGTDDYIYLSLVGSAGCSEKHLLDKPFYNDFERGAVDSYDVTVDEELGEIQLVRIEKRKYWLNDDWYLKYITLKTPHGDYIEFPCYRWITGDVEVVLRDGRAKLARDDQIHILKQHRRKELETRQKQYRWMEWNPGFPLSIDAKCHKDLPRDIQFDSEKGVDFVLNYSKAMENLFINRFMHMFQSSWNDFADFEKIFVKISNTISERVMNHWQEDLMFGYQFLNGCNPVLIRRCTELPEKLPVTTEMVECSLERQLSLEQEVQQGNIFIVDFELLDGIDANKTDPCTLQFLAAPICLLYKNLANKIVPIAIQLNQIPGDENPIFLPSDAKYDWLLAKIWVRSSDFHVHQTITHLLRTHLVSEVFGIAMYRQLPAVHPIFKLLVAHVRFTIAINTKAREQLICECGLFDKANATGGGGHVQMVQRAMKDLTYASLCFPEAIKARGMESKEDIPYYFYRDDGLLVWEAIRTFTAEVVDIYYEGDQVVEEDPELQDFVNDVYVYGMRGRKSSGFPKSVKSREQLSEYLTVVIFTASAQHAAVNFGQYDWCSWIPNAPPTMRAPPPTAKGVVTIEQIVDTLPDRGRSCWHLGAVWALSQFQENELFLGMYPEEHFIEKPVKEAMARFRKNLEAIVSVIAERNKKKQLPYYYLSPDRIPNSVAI

[2] = target: T1, Polyunsaturated fatty acid 5-lipoxygenase; test: Inhibition of 5-LO in human PMNL using arachidonic acid as substrate preincubated for 10 mins followed by substrate addition measured after 10 mins by HPLC analysis
[3] = target: Prostaglandin G/H synthase 1 (Homo sapiens, UniProt P23219); test: Inhibition of COX-1 in human platelet using arachidonic acid as substrate assessed as formation of 12-HHT preincubated for 10 mins followed by substrate addition measured after 5 mins by HPLC analysis
Sequence of Prostaglandin G/H synthase 1 (P23219 whole entry): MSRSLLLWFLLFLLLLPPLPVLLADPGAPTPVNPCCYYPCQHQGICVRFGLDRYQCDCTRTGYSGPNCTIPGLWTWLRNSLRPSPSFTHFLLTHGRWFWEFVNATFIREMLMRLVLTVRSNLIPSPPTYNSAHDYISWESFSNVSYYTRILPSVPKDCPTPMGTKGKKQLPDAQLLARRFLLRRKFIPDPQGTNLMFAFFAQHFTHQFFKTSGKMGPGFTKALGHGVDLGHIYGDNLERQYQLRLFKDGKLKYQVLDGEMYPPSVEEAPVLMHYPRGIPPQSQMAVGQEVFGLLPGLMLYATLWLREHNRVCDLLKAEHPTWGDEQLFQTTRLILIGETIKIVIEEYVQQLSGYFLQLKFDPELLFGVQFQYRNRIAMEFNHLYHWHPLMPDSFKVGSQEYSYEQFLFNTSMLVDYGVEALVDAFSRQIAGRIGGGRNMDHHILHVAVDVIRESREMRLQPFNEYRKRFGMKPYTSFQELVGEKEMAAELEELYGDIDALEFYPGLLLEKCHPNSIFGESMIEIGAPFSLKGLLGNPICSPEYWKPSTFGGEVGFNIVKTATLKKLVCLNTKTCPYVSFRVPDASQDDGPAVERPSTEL

[4] = target: T2, Prostaglandin E synthase (Homo sapiens, UniProt O14684); test: Inhibition of mPGES-1 in microsomal membranes isolated from interleukin-1beta-stimulated human A549 cells using PGH2 as substrate assessed as PGE2 formation preincubated for 15 mins followed by substrate addition measured after 1 min by RP-HPLC analysis; type: cell membranes
T2 sequence (O14684 whole entry): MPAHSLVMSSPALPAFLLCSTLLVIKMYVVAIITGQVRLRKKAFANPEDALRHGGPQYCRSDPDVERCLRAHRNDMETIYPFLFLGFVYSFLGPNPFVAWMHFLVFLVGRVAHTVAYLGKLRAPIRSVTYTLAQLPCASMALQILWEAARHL
Summary of the method: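 A549 cells kept 16 h in DMEM with 2% FCS, then 1 ng/ml IL-1β for 72 h. Cells homogenized and sonicated, microsomes obtained by centrifugation at 10,000 × g then 174,000 × g. Microsomes in 0.1 M potassium phosphate pH 7.4 with 2.5 mM glutathione, preincubated 15 min with compound or 0.3% DMSO. 20 µM PGH₂ (final) for 1 min at 4 °C. Stopped with FeCl₂/citric acid containing 11β-PGE₂, solid-phase extraction, RP-HPLC with UV at 195 nm.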

[5] = tested on: Jurkat; test: Cytotoxicity against human Jurkat cells assessed as induction of cell death after 48 hrs by MTT assay; type: functional, cell-based
Summary of the method: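 Jurkat T cells grown in RPMI 1640 with 10% heat-inactivated FCS, 10 mM HEPES, penicillin/streptomycin at 37 °C, 5% CO₂. Seeded at 2 × 10⁴ per well. Compounds or 0.3% DMSO vehicle added for 48 h. MTT then added until blue staining, cells lysed overnight in 10% SDS/20 mM HCl, absorbance read at 570 nm. Three to four independent experiments.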

[6] = target: T1, Polyunsaturated fatty acid 5-lipoxygenase; test: Inhibition of recombinant human 5-LO expressed in Escherichia coli BL21 using arachidonic acid as substrate assessed as formation of all-trans isomer of LTB4, 5-H(P)ETE preincubated for 5 to 10 mins followed by substrate addition measured after 10 mins by HPLC analysis
[7] = target: T1, Polyunsaturated fatty acid 5-lipoxygenase; test: Inhibition of 5-LO in ionophore A23187-stimulated human PMNL using arachidonic acid as substrate assessed as formation of LTB4, 5(S),12(S)-DiHETE, 5-H(p)ETE preincubated for 15 mins followed by substrate and ionophore addition measured after 10 mins by HPLC analysis

`CC(C)C(=O)c1c(O)c([C@H](C2=C(O)C(C)(C)C(=O)C(C)(C)C2=O)C(C)C)c(O)c([C@H](C2=C(O)C(C)(C)C(=O)C(C)(C)C2=O)C(C)C)c1O` [MYRTUCOMMULONE A] showed an IC50 [1] of 5 µM, an IC50 [2] of 1.8 µM and an IC50 [3] of 17 µM. For the same compound, the IC50 [4] was 1 µM, the EC50 [5] was 2.4 µM and the IC50 [6] was 15 µM. For the same compound, the IC50 [7] was 3.2 µM.
